Data set [1] concerns the target T1, Prostaglandin E synthase/G/H synthase 2 (Homo sapiens) (UniProt P35354+O14684). Briefly: Inhibition of COX-2/mPGES1 in human HeLa cells assessed as reduction in TNF-alpha induced PGE2 production at 5 uM after 15 mins followed by ELISA. It counts as cell-based. A digest of the protocol: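 TNF-treated HeLa cells were exposed to compound for 15 min without added arachidonic acid. PGE2 released into the culture supernatant was measured by ELISA.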

Data set [2] deals with T2, Polyunsaturated fatty acid 5-lipoxygenase (Homo sapiens, UniProt P09917).
T2 sequence (P09917 whole entry): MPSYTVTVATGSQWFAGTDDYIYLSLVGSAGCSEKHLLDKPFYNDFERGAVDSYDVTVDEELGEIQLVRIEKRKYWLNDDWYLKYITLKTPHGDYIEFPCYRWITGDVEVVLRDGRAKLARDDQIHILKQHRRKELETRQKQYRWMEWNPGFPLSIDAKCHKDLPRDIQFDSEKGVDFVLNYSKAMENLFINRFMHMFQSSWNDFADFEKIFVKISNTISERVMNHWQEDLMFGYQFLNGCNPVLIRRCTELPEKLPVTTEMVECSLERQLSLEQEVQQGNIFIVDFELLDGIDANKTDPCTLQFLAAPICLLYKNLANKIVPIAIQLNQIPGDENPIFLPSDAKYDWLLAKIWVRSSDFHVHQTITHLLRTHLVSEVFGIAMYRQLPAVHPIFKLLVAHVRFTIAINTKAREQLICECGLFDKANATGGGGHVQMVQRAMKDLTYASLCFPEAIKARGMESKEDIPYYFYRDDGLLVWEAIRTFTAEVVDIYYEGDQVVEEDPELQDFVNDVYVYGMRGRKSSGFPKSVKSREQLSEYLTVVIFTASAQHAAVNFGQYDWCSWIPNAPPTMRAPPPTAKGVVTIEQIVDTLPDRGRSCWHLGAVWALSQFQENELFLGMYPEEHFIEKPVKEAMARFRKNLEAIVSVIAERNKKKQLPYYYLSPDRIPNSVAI
The experiment in a line: Inhibition of human recombinant 5-LOX expressed in Escherichia coli BL21 assessed as decrease in 5-HPETE production preincubated with enzyme followed by arachidonic acid substrate addition by UV-vis spectrophotometry.

Data set [3] deals with T3, Prostaglandin E synthase (Homo sapiens) (UniProt O14684).
T3 sequence (whole entry): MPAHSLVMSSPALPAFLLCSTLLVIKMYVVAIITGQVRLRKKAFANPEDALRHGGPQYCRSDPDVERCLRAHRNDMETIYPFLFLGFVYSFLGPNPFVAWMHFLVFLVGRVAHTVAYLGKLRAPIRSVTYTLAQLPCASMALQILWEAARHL
The experiment in a line: Inhibition of mPGES1 in human HeLa cells assessed as reduction in TNF-alpha induced PGE2 production at 5 uM preincubated for 2 hrs followed by TNF-alpha addition for 24 hrs by ELISA. Type of data set: cell-based. A digest of the protocol:
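Read-out was PGE2 released into the HeLa culture supernatant, measured with an ELISA kit.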

Data set [4] deals with Prostaglandin G/H synthase 1 (Homo sapiens, UniProt P23219). The experiment in a line: Inhibition of COX-1 (unknown origin).
In data set [5] the test system is HeLa. Briefly: Inhibition of COX-2 mRNA expression in human HeLa cells at 5 uM by RT-PCR method. It counts as functional, cell-based. The procedure, abridged:
(§1)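 Real-time PCR on treated HeLa cells. mRNA levels were normalized to untreated cells and to β-actin, and significance was assessed by 2-way ANOVA.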

For data set [6], the target named is T4, Polyunsaturated fatty acid 5-lipoxygenase (Homo sapiens) (UniProt P09917).
T4 sequence (whole entry): T2 sequence (P09917 whole entry)
The experiment in a line: Inhibition of human recombinant 5-LOX expressed in Escherichia coli BL21 assessed as decrease in 5-HPETE production at 50 uM preincubated with enzyme followed by arachidonic acid substrate addition by UV-vis spectrophotometry.

Data set [7] has as its system HeLa. Briefly: Inhibition of mPGES1 mRNA expression in human HeLa cells at 5 uM by RT-PCR method. Type of data set: functional, cell-based. A digest of the protocol:
as §1

Data set [8] in a line: Cytotoxicity against human HeLa cells assessed as cell proliferation at 50 uM after 24 hrs by MTT assay. Type of data set: toxicity, cell-based. The following applies: read-out: Activity.
For a further data set, the target named is T5, Prostaglandin E synthase (Homo sapiens, UniProt O14684).
T5 sequence (O14684 whole entry): T3 sequence (whole entry)
Briefly: Inhibition of mPGES1 in human A549 cells assessed as reduction in PGE2 production. It counts as cell-based.

Data set [9] concerns the target T1, Prostaglandin E synthase/G/H synthase 2 (Homo sapiens). Briefly: Inhibition of COX-2/mPGES1 in human HeLa cells assessed as reduction in TNF-alpha induced PGE2 production at 5 uM preincubated for 15 mins followed by arachidonic acid addition for 15 mins by ELISA. It counts as cell-based. A digest of the protocol: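 HeLa cells primed with TNF at 50 ng/ml to induce mPGES1, then exposed to compound for 15 min, then challenged with exogenous arachidonic acid for a further 15 min. PGE2 released into the culture supernatant was quantified by ELISA.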

The record followed here is ChEMBL document CHEMBL3872230, “Inhibition of the enzymes in the leukotriene and prostaglandin pathways in inflammation by 3-aryl isocoumarins” (Eur J Med Chem, 2016).

pEC50, pIC50: −log10 of the molar value. Calls of active or inactive are those of the source. The rule behind the calls is not given here.

T1 sequence (P35354 whole entry, looked up, one chain of several): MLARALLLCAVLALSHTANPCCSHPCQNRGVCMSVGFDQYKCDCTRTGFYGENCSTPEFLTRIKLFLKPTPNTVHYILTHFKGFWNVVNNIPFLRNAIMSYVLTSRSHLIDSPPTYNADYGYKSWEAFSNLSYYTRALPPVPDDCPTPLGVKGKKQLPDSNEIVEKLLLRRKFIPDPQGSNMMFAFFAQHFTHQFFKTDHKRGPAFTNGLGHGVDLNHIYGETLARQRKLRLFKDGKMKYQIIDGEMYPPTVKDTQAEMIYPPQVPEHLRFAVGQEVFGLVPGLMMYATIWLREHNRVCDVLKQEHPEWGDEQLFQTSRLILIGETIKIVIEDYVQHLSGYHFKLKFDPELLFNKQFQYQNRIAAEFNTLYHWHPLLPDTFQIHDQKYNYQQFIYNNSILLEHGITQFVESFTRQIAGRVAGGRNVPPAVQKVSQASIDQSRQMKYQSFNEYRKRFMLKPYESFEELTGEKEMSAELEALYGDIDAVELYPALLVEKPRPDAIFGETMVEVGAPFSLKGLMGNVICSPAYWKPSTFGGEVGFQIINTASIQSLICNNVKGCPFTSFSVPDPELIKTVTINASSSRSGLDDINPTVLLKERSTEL
Chain of Prostaglandin G/H synthase 1 (P23219 whole entry): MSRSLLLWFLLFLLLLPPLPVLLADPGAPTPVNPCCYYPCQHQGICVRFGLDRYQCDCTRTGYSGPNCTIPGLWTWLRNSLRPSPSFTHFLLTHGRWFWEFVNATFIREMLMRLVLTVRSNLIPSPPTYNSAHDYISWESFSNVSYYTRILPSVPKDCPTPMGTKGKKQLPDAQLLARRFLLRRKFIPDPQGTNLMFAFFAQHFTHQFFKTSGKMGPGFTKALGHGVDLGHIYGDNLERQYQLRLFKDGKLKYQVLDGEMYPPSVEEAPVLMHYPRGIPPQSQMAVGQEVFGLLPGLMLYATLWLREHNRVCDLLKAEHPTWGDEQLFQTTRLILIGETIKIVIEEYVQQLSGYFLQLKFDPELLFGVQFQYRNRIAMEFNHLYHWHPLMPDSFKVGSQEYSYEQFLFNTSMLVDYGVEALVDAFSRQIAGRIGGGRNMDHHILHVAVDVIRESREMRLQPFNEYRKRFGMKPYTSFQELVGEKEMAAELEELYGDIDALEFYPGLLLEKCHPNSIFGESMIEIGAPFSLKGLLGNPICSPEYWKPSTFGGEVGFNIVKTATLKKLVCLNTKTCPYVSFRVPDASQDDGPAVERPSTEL

`CC1(C)Cc2c(-c3ccccc3)c(-c3ccc(Cl)cc3)c(CC(=O)O)n2C1` [LICOFELONE]: the inhibition in [1] worked out at 81%; in [3], 48%; in data set [6] it was 71%; in data set [9] it was 54.7%. Also, the figures for the pIC50 in data set [2] and in data set [4] were 6.30 and 6.10, respectively. The inhibition result in the data set on HeLa [5] and in the data set with HeLa [7] was “Active” throughout. Moreover, the viability at 24 h, 50 µM in data set [8] is 85%. Also, the pEC50 on Prostaglandin E synthase is 7.00.
